Bioassay records deposited in PubChem BioAssay by several laboratories.
Most compounds without a hit are left out; they make up all but 6.5% or so of the library.
PostGolgi yeast = growth inhibition of a yeast mutant, post-Golgi transport screen; inhibition, % at 10 µM; 0.9% of 98,000 active; post-Golgi transport phenotypic cell assay;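 also: yeast cells grown in 1536-well plates; yeast grown about 18 h at 30C before absorbance read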
E coli WT exp = blocks growth of wild type E. coli BW25113; growth inhibition, % at 100 µM; 0.15% of 98,000 active; OD600 absorbance;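 active = growth inhibition above about 50% at one test dose, limit read from the data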;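 also: growth measured after 20 h incubation at 37 °C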
Candida biofilm = kills Candida albicans biofilms; C. albicans biofilm + clotrimazole, Alamar Blue; inhibition, % at 6 µM; 0.14% of 85,000 active;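 active = inhibition above 20%; inactive = inhibition below 20%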;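 also: preformed 24 hr biofilms exposed to compound for 48 hr; 0% = biofilm without compound and 100% = blank killed by clotrimazole plus chlorhexidine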
PTK2B oligo ant = blocks oligomerization of human Pyk2 in cells | Q14289 | Q293 cells, Pyk2 FERM NanoBiT luminescence; active compounds read low | z-score (the deposit names both 25 µM and 10 µM) | 0.83% of 99,000 active;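 active = Z-score of -3 or lower, scaled per plate to the spread of control and sample wells; inactive = z-score above -3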;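 also: negative z-score means lost luminescence so less FERM oligomerization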
Target sequence (Q14289 whole entry, looked up): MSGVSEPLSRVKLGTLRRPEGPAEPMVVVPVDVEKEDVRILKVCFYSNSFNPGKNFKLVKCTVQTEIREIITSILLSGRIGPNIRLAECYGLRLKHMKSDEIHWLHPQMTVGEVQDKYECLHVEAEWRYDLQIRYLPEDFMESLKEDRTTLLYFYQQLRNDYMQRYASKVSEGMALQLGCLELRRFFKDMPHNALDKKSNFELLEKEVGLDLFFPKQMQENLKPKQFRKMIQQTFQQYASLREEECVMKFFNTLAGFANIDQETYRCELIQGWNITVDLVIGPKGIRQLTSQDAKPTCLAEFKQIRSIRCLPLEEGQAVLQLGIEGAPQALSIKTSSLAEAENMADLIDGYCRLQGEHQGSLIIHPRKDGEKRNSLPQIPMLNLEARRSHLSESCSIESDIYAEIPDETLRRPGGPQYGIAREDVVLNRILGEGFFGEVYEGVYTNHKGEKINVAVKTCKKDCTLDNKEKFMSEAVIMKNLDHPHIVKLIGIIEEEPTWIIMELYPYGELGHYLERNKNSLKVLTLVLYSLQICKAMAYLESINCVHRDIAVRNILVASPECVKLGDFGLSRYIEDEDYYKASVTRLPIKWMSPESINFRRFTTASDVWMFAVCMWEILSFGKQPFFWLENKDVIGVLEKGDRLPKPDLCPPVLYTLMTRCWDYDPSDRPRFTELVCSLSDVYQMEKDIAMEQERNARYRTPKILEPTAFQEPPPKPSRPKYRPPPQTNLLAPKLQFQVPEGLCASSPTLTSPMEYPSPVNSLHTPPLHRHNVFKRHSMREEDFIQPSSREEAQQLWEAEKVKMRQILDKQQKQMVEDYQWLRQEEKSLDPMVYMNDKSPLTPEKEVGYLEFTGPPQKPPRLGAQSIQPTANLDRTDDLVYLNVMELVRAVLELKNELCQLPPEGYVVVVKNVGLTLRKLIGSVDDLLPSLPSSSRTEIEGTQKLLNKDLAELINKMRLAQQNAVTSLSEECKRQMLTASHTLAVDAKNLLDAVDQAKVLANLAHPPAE
tolC growth inh = blocks growth of E. coli BW25113 tolC mutant; OD615; growth inhibition, % at 10 µM (by protocol); 2.2% of 65,000 active; AID 573;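 active = growth inhibition at or above a cutoff equal to the mean over every tested compound plus 3 SD, cut at about 60% in these data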;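 also: growth measured after 20 h incubation at 37 °C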
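test system = E. coli BW25113 ΔtolC::kan bacteria | medium = LB with kanamycin 50 µg/mL | signal = OD at 615 nm | schedule = 37 °C, 20 h exposure | evaluation = % inhibition of E. coli growth | compound dosing = one dose of 10 µM final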
PostGolgi ctrl = growth of the yeast control strain, post-Golgi counter-screen; 5% of 98,000 active; inhibition, % at 10 µM; efflux-deficient yeast background strain, growth absorbance A615, 16 h; AID 738
An asterisk follows results filed as active; . = no result given. Rule as the data show it, unless noted: active = inhibition above about 30%; inactive = the rest.

SMILES	PostGolgi yeast	E coli WT exp	Candida biofilm	PTK2B oligo ant	tolC growth inh	PostGolgi ctrl
CCN(CC)S(=O)(=O)c1ccc2oc(C(=O)NCC3COc4ccccc4O3)c(C)c2c1 (stereo not drawn)	-9.6	0.0	5.1	-0.77	38.1	34.8*
CN(C)c1nc(SCc2ccccc2Cl)nc2c1CCCC2	58.7*	-2.0	.	-1.1	.	36.4*
Cc1cc(C)cc(N2C(=O)CC(n3nc(C)cc3C)C2=O)c1 (stereo not drawn)	-1.2	4.0	0.5	0.39	.	-9.7
CCC(C)(C)n1nnnc1C(c1ccc(C)cc1)N1CCN(Cc2ccc3c(c2)OCO3)CC1 (stereo not drawn)	.	.	3.6	-1.41	.	.
COc1ccccc1N1CCN(C(=O)c2cc(-c3cccs3)on2)CC1	11.1	0.0	3.6	-1.44	47.6	50.3*
O=C(c1ccc(Cl)cc1)c1oc2ccccc2c1CS(=O)c1ccccc1 (stereo not drawn)	-3.8	-7.0	.	-0.82	.	49.4*
N#CC1=C(N)c2ccccc2CC12CCCCC2	1.1	11.0	3.6	-0.37	.	38.9*
CCCSc1nnc(N2C(=O)CC(c3ccsc3)C3=C2CCCC3=O)s1 (stereo not drawn)	-3.4	-13.0	4.7	.	5.9	48.1*
CC(C)C(NC(=O)C1CCCCC1)C(=O)NC1CCN(Cc2ccccc2)CC1 (stereo not drawn)	-7.7	4.0	5.3	.	-10.7	-1.3
CC1CCN(c2nc3c(c(=O)[nH]c(=O)n3C)n2Cc2ccccc2)CC1	-1.4	1.0	5.9	.	4.7	10.3
CCn1c2ccccc2c2nnc(SCc3ccc(C(=O)OC)o3)nc21	-3.7	-1.0	3.7	-0.68	25.7	42.1*
c1ccc(N(c2ccccc2)c2nc(-n3ccnc3)nc(-n3ccnc3)n2)cc1	100.2*	-4.0	9.5	-2.05	12.3	104.0*
O=C(Nc1ccccc1N1CCOCC1)c1ccc2ccccc2n1	5.7	-7.0	-0.5	-3.65*	14.2	20.6
Cc1nn(-c2ccccc2)c(C)c1/C=N/NC(=O)c1cc(-c2ccc(Cl)s2)[nH]n1	53.6*	6.0	.	-2.16	.	46.4*
CCCn1c(SCC(=O)NC(C)C23CC4CC(CC(C4)C2)C3)n[nH]c1=O (stereo not drawn)	-2.5	2.0	6.8	3.38	.	38.1*
Cc1cc(=O)oc2cc(OCCSCCN3CCOCC3)ccc12	5.8	5.0	-5.7	1.88	7.6	31.9*
CN1CCN(c2ccc(NC(=O)c3cccc(OCc4ccccc4)c3)cc2)CC1	0.2	-8.0	-6.4	-0.47	7.9	38.8*
Cc1nc(-c2cccc(NS(=O)(=O)c3cccc4ccccc34)c2)cs1	-3.7	0.0	-1.6	-1.59	.	62.5*
O=C(NCc1cccnc1)/C(=C/c1ccc(-c2cccc(Cl)c2)o1)S(=O)(=O)c1ccccc1	11.2	-11.0	.	1.78	.	36.7*
N#Cc1c(C(F)(F)F)cc(-c2ccco2)nc1SCc1ccncc1	-0.2	-13.0	2.3	0.2	39.1	48.7*
COc1ccc(OC)c(NC(=O)CN2CCC(C(=O)c3ccc(C)cc3)CC2)c1	-2.4	-16.0	9.8	-0.21	55.8	34.6*
CCC(=O)NC1=C(C#N)C2(CCCC2)Cc2ccccc21	-5.5	-1.0	6.5	0.1	-4.8	7.2
C=CCNc1nc(N(c2ccccc2)c2ccccc2)nc(-n2ccnc2)n1	-1.4	-4.0	8.5	-1.36	6.5	34.8*
CCOc1ccc(S(=O)(=O)N2CCCC2)cc1	-13.3	4.0	-0.2	0.61	.	-8.8
Cc1onc(-c2ccccc2Cl)c1C(=O)Nc1cnn(Cc2ccccc2)c1	.	.	4.8	.	10.9	.
SMILES	PostGolgi yeast	E coli WT exp	Candida biofilm	PTK2B oligo ant	tolC growth inh	PostGolgi ctrl
CCOC(=O)C1=NN(c2ccc(C)cc2)CC1C(=O)OC (stereo not drawn)	.	.	.	0.57	.	.
CCCCOC(=O)Nc1ccc(C(=O)OC)cc1	2.1	-6.0	3.4	0.34	-16.2	-0.6
N=c1n(Cc2ccccc2)c2ccccc2n1CC(O)COc1ccccc1 (stereo not drawn)	-7.6	23.0	7.1	0.64	62.7*	-8.7
Cc1cc(=O)c2n(Cc3ccc(Cl)cc3)nc[n+]2[nH]1	-8.9	9.0	3.9	-0.1	-16.9	-10.3
COC(=O)c1cc(NC(=O)C2COc3ccccc3O2)ccc1Cl (stereo not drawn)	-3.5	4.0	.	0.43	39.8	30.2*
COc1ccc(C(=O)OCn2nnc3ccccc3c2=O)cc1OC	13.6	-4.0	.	0.04	-2.1	3.9
CCn1c(NC(=O)Nc2cccc(C)c2C)cc2sccc21	-4.3	-5.0	.	.	.	17.3
CC(O)c1c(OCc2ccccc2)ncnc1OCc1ccccc1 (stereo not drawn)	3.5	5.0	.	0.74	66.4*	19.5
Cc1noc(C)c1S(=O)(=O)N(CC(=O)Nc1ccc2c(c1)OCO2)c1ccc(C(C)C)cc1	-16.9	-6.0	12.8	.	-1.8	2.2
COc1ccccc1N1CCN(C(=O)COc2ccc(Cl)cc2Br)CC1	5.0	-11.0	7.7	0.3	35.8	68.4*
CC1(C)Cc2c(C#N)c(SCC(=O)c3ccccc3)nc(N3CCOCC3)c2CO1	-5.0	-15.0	1.1	-1.19	14.3	7.4
CC(=O)N(CCC(Cc1ccccc1)c1ccc2c(c1)OCO2)Cc1ccc(Cl)cc1 (stereo not drawn)	-3.4	-10.0	.	-2.13	.	36.4*
CCc1nnc(NC(=O)CSc2ccc(-c3nc4ccc(C)cc4[nH]3)cn2)s1	.	.	.	0.1	.	.
Cc1c(Cl)cccc1NC(=S)N(CCCN1CCOCC1)Cc1cccs1	.	.	.	-0.09	.	.
Cc1cc(C)nc(N/N=C/C(Cl)=C/c2ccccc2)n1	30.8*	-3.0	.	-0.16	.	-1.2
CN1/C(=C\C(=O)c2cccs2)Sc2ccccc21	24.3	3.0	6.0	-0.55	68.2*	3.4
COc1cc(CNC2CCCCCC2)cc(OC)c1	11.4	4.0	0.2	-0.06	.	20.8
COc1ccc(-c2nnc(SCc3c(C)noc3C)n2N)cc1OC	-2.0	-5.0	7.9	-0.07	.	24.4
O=C(Nc1nccs1)C1CCN(S(=O)(=O)c2c(Cl)cccc2Cl)CC1	1.8	-13.0	.	-1.28	.	8.6
CCOC(=O)N1CCN(c2c(NCc3ccccn3)c(=O)c2=O)CC1	-2.5	2.0	-1.9	.	-12.8	31.1*
COC(=O)CSC1=C(C#N)C(c2ccsc2)CC(=O)N1 (stereo not drawn)	.	.	1.1	0.32	.	.
CCNc1nc(NCC)nc(N/N=C/c2ccc([N+](=O)[O-])o2)n1	3.9	8.0	.	1.11	.	7.7
CCOC(=O)c1nnn(-c2nonc2N)c1CSc1ccc(C)cc1	7.4	3.0	0.4	-1.05	40.1	33.1*
CCn1c(CSc2nc3ccccc3s2)nnc1SCC(=O)c1ccc(Cl)cc1	-9.0	-5.0	.	-0.2	.	42.6*
COc1ccc(C(c2nnnn2Cc2ccccc2)N2CCN(c3nc4ccccc4s3)CC2)cc1 (stereo not drawn)	9.9	-17.0	7.0	-4.09*	3.8	23.5
O=S(=O)(c1cccs1)N1CCN(CC(O)COc2cc(Cl)ccc2Cl)CC1 (stereo not drawn)	2.2	-9.0	6.6	-1.05	27.4	32.8*
S=C(Nc1ccccc1)Nc1ccc(Cl)cc1Cl	-2.8	-3.0	.	0.89	.	0.4
